In ChEMBL document CHEMBL1141491, “Design, synthesis, and evaluation of novel ethambutol analogues” (2008):
Values after ≈ are worked out from the molar mass of the structure shown.

system: Mycobacterium tuberculosis; assay: Antituberculosis activity against Mycobacterium tuberculosis H37Rv by microbroth dilution method; format: functional
Summary of the method: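 M. tuberculosis H37Rv grown in Middlebrook 7H9 with 10% ADC to OD600 0.4–0.6, then diluted in 7H9 to OD600 0.01. This inoculum was added to 2-fold serial dilutions of compound and incubated 37 °C for 7 days. MIC90 was read visually as the concentration inhibiting 90% of growth.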

Structure (SMILES)	MIC90 [µg/mL]
CC[C@@H](CO)NCCNC(C)(C)CO.Cl.Cl	1.6
CC(C)(CO)NCCNC(C)(C)CO.Cl.Cl	6.25
CC[C@@H](CO)NCCN[C@H](CO)c1ccccc1.Cl.Cl	50
Br.Br.CC[C@@H](CO)NCCN[C@@H](CC)CO [ETHAMBUTOL HYDROBROMIDE]	0.8
CC[C@@H](CO)NCCNC1(CO)CCCC1.Cl.Cl	1.6
CC[C@@H](CO)NCCNC(CO)CO.Cl.Cl	3.12
CC[C@@H](CO)NCCN[C@@](C)(CC)CO	3.12 (≈ 14.3 µM)
Cl.Cl.OCC1(NCCNC2(CO)CCCC2)CCCC1	3.12
C=CC[C@@H](CO)NCCN[C@@H](CC)CO.Cl.Cl	25
C=CC[C@@](C)(CO)NCCN[C@@H](CC)CO.Cl.Cl	6.25
